# Published values from different studies.
# Lines come from different studies, so protocols differ.
# Cell line: A2780
# Observed: cell growth or viability
SMILES,assay,conditions,endpoint,value
COc1ccc(C(=O)O[C@@H]2CN3Cc4c(cc5c(c4OC)OCO5)[C@@]24C=C[C@H](OC)C[C@@H]34)cc1,WST-1,,IC50,> 10 µM
Nc1ccn([C@@H]2O[C@H](CO)[C@@H](O)C2(F)F)c(=O)n1,CCK-8,72 h,IC50,0.0047 µM
CC[C@@H]1C=CC(=O)O[C@@H]1C[C@@H](O)[C@H](C)[C@H](OC)[C@@H](C)Cc1ccc(F)cc1,MTT,48 h,GI50,0.215 µM
CC(=O)O[C@H]1C(=O)[C@@]2(C)[C@H]([C@H](OC(=O)c3ccccc3)[C@]3(O)C[C@H](OC(=O)[C@H](O)[C@@H](NC(=O)c4ccccc4)c4ccccc4)C(C)=C1C3(C)C)[C@]1(OC(C)=O)CO[C@@H]1C[C@@H]2O,CCK-8,72 h,IC50,0.0082 µM
CC[C@@H]1C=CC(=O)O[C@@H]1C[C@@H](OC)[C@H](C)[C@H](OC)[C@@H](C)Cc1ccc(F)cc1,MTT,48 h,GI50,1.93 µM
CC(C)C(=O)Nc1ccc([N+](=O)[O-])c(C(F)(F)F)c1,CCK-8,48 h,IC50,> 50 µM
Cc1[nH]c2ccccc2c1CCNCc1ccc(/C=C/C(=O)NO)cc1,crystal violet,48 h,IC50,0.0039 µM
Cc1ccc2ccc3ccc(C)nc3c2n1.[C-]#[N+]c1ccc(C)cc1.[C-]#[O+].[C-]#[O+].[C-]#[O+].[Re+],MTT,24 h,EC50,1.4 µM
CC[C@@H]1C=CC(=O)O[C@@H]1C[C@@H](O)[C@H](C)[C@H](OC)[C@@H](C)Cc1ccccc1,MTT,48 h,GI50,0.0819 µM
COc1ccc(C(=O)O[C@@H]2CN3Cc4c(cc5c(c4OC)OCO5)[C@@]24C=C[C@H](OC)C[C@@H]34)cc1OC,WST-1,,IC50,6 µM
CC[C@]1(O)C[C@H]2CN(CCc3c([nH]c4ccccc34)[C@@](C(=O)OC)(c3cc4c(cc3OC)N(C=O)[C@H]3[C@@](O)(C(=O)OC)[C@H](OC(C)=O)[C@]5(CC)C=CCN6CC[C@]43[C@@H]65)C2)C1,fluorescence,72 h,IC50,0.00022 µM
C[C@H]1O[C@@H](n2cc(F)c(=O)[nH]c2=O)[C@H](O)[C@@H]1O,CCK-8,48 h,IC50,> 50 µM
COc1c2c(cc3c1OCO3)[C@]13C=C[C@H](OC)C[C@H]1N(C2)C[C@H]3OC(=O)c1cccc(C)c1,WST-1,,IC50,> 10 µM
CCC[C@H](Nc1nc(-c2ccc(NC(=O)NCC)c(OC)c2)ncc1C)c1cccnc1,fluorescence,72 h,IC50,0.0546 µM
